By IC50 is commonly meant the point on the concentration scale where inhibition reaches its midpoint.

This note sets out measurements from PubChem BioAssay AID652011 (Sanford-Burnham Center for Chemical Genomics, 2013).

Activity calls are given as the source filed them.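 How the source made its calls: active means IC50 of 10 µM or lower on HIF-2a in both cell lines, but not on HIF-1a; inactive means the rest, including compounds also potent on HIF-1a.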 Where only a bound is given, the exact number is not on record here.

Common to all, as to experiment: HIF reporter inhibition across pancreatic and renal lines – cell-based, luminescence, MIAPaCa-2, 786-0, panel, SAR follow-up (AID 652011)
The target in test [1] is Endothelial PAS domain-containing protein 1 (Homo sapiens) (UniProt Q99814). The conditions noted are these: MIAPaCa-2/PANC HIF reporter, luciferase luminescence, desferoxamine, overnight; HIF2a PANC cells; mean of runs. The procedure, abridged: (§1)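 Probe or stimulus: desferoxamine stimulus; times: overnight seeding and compound exposure, 37 °C, 5% CO2, 10-min detection; signal: One-Glo luciferase luminescence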

Test [2] deals with Hypoxia-inducible factor 1-alpha (Homo sapiens) (UniProt Q16665). Particulars: MIAPaCa-2/PANC HIF reporter, luciferase luminescence, desferoxamine, overnight; HIF1a; mean of runs. The procedure, abridged:
as §1

The subject of another test is HIF1a. Particulars: MIAPaCa-2/PANC HIF reporter, luciferase luminescence, desferoxamine, overnight. The procedure, abridged: as §1
In the next test the test system is HIF2a PANC. The conditions noted are these: MIAPaCa-2/PANC HIF reporter, luciferase luminescence, desferoxamine, overnight. The procedure, abridged:
as §1

The mark [3] stands for this setting: run 1, individual run IC50, panel line.
Where [4] appears, read: run 2, individual run IC50, panel line.

Chain of Hypoxia-inducible factor 1-alpha (Homo sapiens) (Q16665 whole entry, looked up): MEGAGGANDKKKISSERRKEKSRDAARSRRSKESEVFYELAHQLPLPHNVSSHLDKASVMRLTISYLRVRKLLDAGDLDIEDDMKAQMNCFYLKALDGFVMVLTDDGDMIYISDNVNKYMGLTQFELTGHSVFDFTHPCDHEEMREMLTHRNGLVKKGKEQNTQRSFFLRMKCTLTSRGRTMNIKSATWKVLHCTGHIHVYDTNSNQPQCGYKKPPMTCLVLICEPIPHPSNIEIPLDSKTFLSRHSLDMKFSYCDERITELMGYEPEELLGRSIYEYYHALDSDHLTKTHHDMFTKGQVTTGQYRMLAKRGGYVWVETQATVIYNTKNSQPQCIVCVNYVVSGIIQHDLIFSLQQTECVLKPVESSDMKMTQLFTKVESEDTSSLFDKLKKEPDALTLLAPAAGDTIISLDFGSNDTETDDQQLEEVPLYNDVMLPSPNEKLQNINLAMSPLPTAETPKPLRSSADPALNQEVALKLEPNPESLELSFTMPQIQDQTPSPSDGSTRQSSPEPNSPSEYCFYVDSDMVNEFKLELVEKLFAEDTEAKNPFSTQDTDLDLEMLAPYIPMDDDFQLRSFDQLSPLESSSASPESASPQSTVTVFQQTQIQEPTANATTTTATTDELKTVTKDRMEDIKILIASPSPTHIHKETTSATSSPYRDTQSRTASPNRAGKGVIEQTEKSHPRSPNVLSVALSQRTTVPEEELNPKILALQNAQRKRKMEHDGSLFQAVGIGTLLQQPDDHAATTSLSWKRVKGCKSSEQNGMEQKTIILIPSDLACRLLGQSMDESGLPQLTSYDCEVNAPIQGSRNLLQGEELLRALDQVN
Chain of Endothelial PAS domain-containing protein 1 (Homo sapiens) (Q99814 whole entry, looked up, the tested form may be a part): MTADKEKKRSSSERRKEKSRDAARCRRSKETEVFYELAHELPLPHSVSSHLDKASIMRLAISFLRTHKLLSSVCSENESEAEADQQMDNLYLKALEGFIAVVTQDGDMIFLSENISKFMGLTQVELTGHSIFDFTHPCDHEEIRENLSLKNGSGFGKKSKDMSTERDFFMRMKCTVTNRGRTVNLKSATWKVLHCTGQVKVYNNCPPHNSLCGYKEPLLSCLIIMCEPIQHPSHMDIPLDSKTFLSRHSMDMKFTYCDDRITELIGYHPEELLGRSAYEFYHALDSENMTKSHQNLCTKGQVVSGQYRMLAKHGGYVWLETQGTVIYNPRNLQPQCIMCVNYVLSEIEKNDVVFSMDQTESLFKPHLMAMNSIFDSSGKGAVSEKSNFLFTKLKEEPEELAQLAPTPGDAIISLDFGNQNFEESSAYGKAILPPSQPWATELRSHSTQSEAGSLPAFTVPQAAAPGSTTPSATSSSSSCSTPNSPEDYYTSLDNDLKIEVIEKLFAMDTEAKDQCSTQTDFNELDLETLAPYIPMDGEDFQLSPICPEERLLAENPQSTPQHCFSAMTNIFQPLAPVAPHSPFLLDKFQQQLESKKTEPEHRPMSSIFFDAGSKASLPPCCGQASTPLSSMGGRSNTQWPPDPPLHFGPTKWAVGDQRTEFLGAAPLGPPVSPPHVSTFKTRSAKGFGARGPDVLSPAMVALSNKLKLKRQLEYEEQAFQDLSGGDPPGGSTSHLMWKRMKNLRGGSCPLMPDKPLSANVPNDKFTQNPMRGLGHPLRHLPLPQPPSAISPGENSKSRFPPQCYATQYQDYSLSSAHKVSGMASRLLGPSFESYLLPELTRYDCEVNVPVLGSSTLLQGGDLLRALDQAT

In the case of `COC(=O)CCc1nc(-c2ccc(C(C)(C)C)cc2)no1`, the half-inhibitory concentration (IC50) was below 0.19 µM in test [1]; below 0.19 µM in test [2]; below 1 µM in the test with HIF1a (setting [3]); below 0.19 µM with HIF1a (setting [4]); below 0.19 µM in the test on HIF2a PANC (setting [3]); below 0.19 µM in the test on HIF2a PANC (setting [4]).
Take `CC(C)(C)c1ccc(-c2noc(CCC(=O)NC3CCCC3)n2)cc1`: the half-inhibitory concentration (IC50) in test [1] is below 0.19 µM; in test [2], 49.6 µM; in the test on HIF1a (setting [3]), above 99 µM; in the test with HIF1a (setting [4]) it was below 0.19 µM; with HIF2a PANC (setting [3]), below 0.19 µM; in the test on HIF2a PANC (setting [4]), below 0.19 µM.
Take `COc1cccc(NC(=O)CCc2nc(-c3ccc(C(C)(C)C)cc3)no2)c1`: the half-inhibitory concentration (IC50) in test [1] was below 0.19 µM; in test [2], 0.229 µM; in the test with HIF1a (setting [3]), below 0.19 µM; in the test on HIF1a (setting [4]), 0.229 µM; in the test on HIF2a PANC (setting [3]), below 0.19 µM; with HIF2a PANC (setting [4]), below 0.19 µM.
Take `CCOc1ccccc1NC(=O)CCc1nc(-c2ccc(C(C)(C)C)cc2)no1`: the IC50 in test [1] is below 0.19 µM; in test [2] it was 0.973 µM; in the test with HIF1a (setting [3]), above 99 µM; in the test with HIF1a (setting [4]), 0.973 µM; with HIF2a PANC (setting [3]), below 0.19 µM; with HIF2a PANC (setting [4]) it was below 0.19 µM.
For the compound `CC(C)(C)c1ccc(-c2noc(CCC(=O)NC3CCCCC3)n2)cc1`, the half-inhibitory concentration (IC50) in test [1] is below 0.19 µM; in test [2], 38 µM; in the test on HIF1a (setting [3]) it was above 99 µM; in the test on HIF1a (setting [4]), 38 µM; with HIF2a PANC (setting [3]), below 0.19 µM; with HIF2a PANC (setting [4]) it was below 0.19 µM.
On to `COc1ccccc1NC(=O)CCc1nc(-c2ccc(C(C)(C)C)cc2)no1`, for which the IC50 in test [1] is below 0.19 µM; in test [2], 0.647 µM; in the test with HIF1a (setting [3]) it was above 99 µM; in the test on HIF1a (setting [4]), 0.647 µM; with HIF2a PANC (setting [3]), below 0.19 µM; with HIF2a PANC (setting [4]), below 0.19 µM.
As for `CCOc1ccc(-c2noc(CCC(=O)O)n2)cc1`, the 50% inhibitory concentration (IC50) in test [1] was 5.86 µM; in test [2] it was 1.34 µM; with HIF1a (setting [3]), 1.17 µM; with HIF1a (setting [4]), 1.51 µM; in the test with HIF2a PANC (setting [3]), 4.44 µM; in the test on HIF2a PANC (setting [4]), 7.28 µM.
Consider `CCNC(=O)CCc1nc(-c2cccc(OC)c2)no1`, for which the IC50 in test [1] is > 99 µM (inactive); with HIF1a (setting [3]), above 99 µM; in the test on HIF1a (setting [4]), above 99 µM; in the test on HIF2a PANC (setting [3]), above 99 µM; with HIF2a PANC (setting [4]), above 99 µM.
Turning to `CCNC(=O)CCc1nc(-c2ccccc2Cl)no1`, the IC50 is > 99 µM (inactive) in test [1]; above 99 µM in the test on HIF1a (setting [3]); above 99 µM with HIF1a (setting [4]); above 99 µM in the test on HIF2a PANC (setting [3]); above 99 µM in the test with HIF2a PANC (setting [4]).
`CNC(=O)CCc1nc(-c2ccc(Cl)cc2)no1`: the IC50 in test [1] is > 99 µM (inactive); in the test on HIF1a (setting [3]), above 99 µM; in the test with HIF1a (setting [4]) it was above 99 µM; in the test on HIF2a PANC (setting [3]), above 99 µM; in the test on HIF2a PANC (setting [4]) it was above 99 µM.
`CCCCc1ccc(-c2noc(CCC(=O)NCC)n2)cc1`: the IC50 is below 0.19 µM in test [1]; above 99 µM in the test on HIF1a (setting [3]); above 99 µM with HIF1a (setting [4]); below 0.19 µM with HIF2a PANC (setting [3]); below 0.19 µM with HIF2a PANC (setting [4]).
For the compound `CCNC(=O)CCc1nc(-c2ccc(C(C)C)cc2)no1`, the IC50 in test [1] was > 99 µM (inactive); with HIF1a (setting [3]) it was above 99 µM; in the test with HIF1a (setting [4]), above 99 µM; in the test with HIF2a PANC (setting [3]) it was above 99 µM; in the test on HIF2a PANC (setting [4]), above 99 µM.
With `CNC(=O)CCc1nc(-c2ccc(C(C)C)cc2)no1`, the concentration for half-maximal inhibition (IC50) is below 0.19 µM in test [1]; above 99 µM in the test on HIF1a (setting [3]); above 99 µM in the test with HIF1a (setting [4]); below 0.19 µM in the test on HIF2a PANC (setting [3]); below 0.19 µM in the test on HIF2a PANC (setting [4]).
Consider `CCC(C)NC(=O)CCc1nc(-c2ccccc2)no1` (stereo not given), for which the IC50 in test [1] was > 99 µM (inactive); in the test with HIF1a (setting [3]), above 99 µM; with HIF1a (setting [4]) it was above 99 µM; in the test with HIF2a PANC (setting [3]) it was above 99 µM; with HIF2a PANC (setting [4]), above 99 µM.
In the case of `CC(C)(C)c1ccc(-c2noc(CCC(=O)N3CCCCC3)n2)cc1`, the IC50 result in test [1] is “inactive”. Further, the concentration for half-maximal inhibition (IC50) was above 99 µM in the test on HIF1a (setting [3]), above 99 µM in the test with HIF1a (setting [4]), above 99 µM in the test with HIF2a PANC (setting [3]) and 38.2 µM with HIF2a PANC (setting [4]).
As to `CC(C)(C)c1ccc(-c2noc(CCC(=O)O)n2)cc1`, the IC50 (in test [1]; in test [2]; in the test with HIF1a (setting [3]); in the test on HIF1a (setting [4]); in the test on HIF2a PANC (setting [3]); in the test with HIF2a PANC (setting [4])) was below 0.19 µM in each case.
With `CC(C)(C)c1ccc(-c2noc(CCC(=O)Nc3cccnc3)n2)cc1`, the half-maximal inhibitory concentration (IC50) in test [1] was below 0.19 µM; in test [2], 33.4 µM; in the test with HIF1a (setting [3]), 38.1 µM; in the test on HIF1a (setting [4]), 28.6 µM; in the test with HIF2a PANC (setting [3]), below 0.19 µM; with HIF2a PANC (setting [4]), below 0.19 µM.
Take `CCC(C)NC(=O)CCc1nc(-c2ccc(C(C)C)cc2)no1` (stereo not given): the IC50 in test [1] was > 99 µM (inactive); in the test on HIF1a (setting [3]) it was above 99 µM; in the test with HIF1a (setting [4]), above 99 µM; with HIF2a PANC (setting [3]) it was above 99 µM; in the test on HIF2a PANC (setting [4]) it was above 99 µM.
For `CC(C)(C)c1ccc(-c2noc(CCC(=O)NC3CC3)n2)cc1`, the IC50 was below 0.19 µM in test [1]; above 99 µM in the test with HIF1a (setting [3]); above 99 µM in the test on HIF1a (setting [4]); below 10 µM in the test on HIF2a PANC (setting [3]); below 0.19 µM in the test on HIF2a PANC (setting [4]).
Turning to `CC(C)(C)c1ccc(-c2noc(CCC(=O)Nc3cccc([N+](=O)[O-])c3)n2)cc1`, the IC50 in test [1] is below 0.19 µM; in test [2], 8.29 µM; in the test on HIF1a (setting [3]) it was 9.87 µM; in the test with HIF1a (setting [4]), 6.7 µM; in the test on HIF2a PANC (setting [3]) it was below 0.19 µM; in the test with HIF2a PANC (setting [4]), below 0.19 µM.
Regarding `CNC(=O)CCc1nc(-c2ccccc2)no1`, the IC50 in test [1] is > 99 µM (inactive); with HIF1a (setting [3]), above 99 µM; in the test with HIF1a (setting [4]) it was above 99 µM; in the test with HIF2a PANC (setting [3]), above 99 µM; in the test on HIF2a PANC (setting [4]) it was above 99 µM.
`CCc1ccc(-c2noc(CCC(=O)NC(C)CC)n2)cc1` (stereo not given): the IC50 in test [1] was > 99 µM (inactive); with HIF1a (setting [3]), above 99 µM; in the test with HIF1a (setting [4]), above 99 µM; with HIF2a PANC (setting [3]), above 99 µM; with HIF2a PANC (setting [4]) it was above 99 µM.
